# This is a sample that favours compounds with a hit; in the whole collection about 3.9% have one here.
# OX1R antag-1 – antagonists of human orexin 1 receptor; O43613; CHO/OX1R cells, Fluo-8 calcium fluorescence, orexin A; inhibition, % at 5 µM; 330,000 compounds, 0.43% hits; AID 434989;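 active means inhibition above its plate's threshold, mean inhibition of all tested compounds on the plate plus 3 SD, cut at about 37% in these data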;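 further: 0% = orexin A challenge wells and 100% = SB-334867-A antagonist wells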
# Target sequence (O43613 whole entry, looked up): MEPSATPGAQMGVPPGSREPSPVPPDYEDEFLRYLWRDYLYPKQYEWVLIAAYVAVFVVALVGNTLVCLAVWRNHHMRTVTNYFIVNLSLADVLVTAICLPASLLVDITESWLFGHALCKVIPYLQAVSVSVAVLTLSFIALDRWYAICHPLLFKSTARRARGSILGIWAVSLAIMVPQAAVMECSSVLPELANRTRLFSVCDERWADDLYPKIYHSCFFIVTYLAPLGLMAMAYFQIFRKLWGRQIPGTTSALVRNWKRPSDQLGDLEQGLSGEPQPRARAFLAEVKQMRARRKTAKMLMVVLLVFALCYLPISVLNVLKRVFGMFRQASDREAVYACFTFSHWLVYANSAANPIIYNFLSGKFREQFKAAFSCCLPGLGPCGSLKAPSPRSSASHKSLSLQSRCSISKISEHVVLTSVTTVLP
# CHO parental Ca – signal in parental CHO cells, OX1R antagonist counter-screen. parental CHO-K1, ATP-induced calcium, Fluo-8 fluorescence. inhibition, % at 5.6 µM. 330,000 compounds, 0.63% hits;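 active means inhibition above that plate's mean sample inhibition plus 3 SD, cut at about 26% in these data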;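 further: 0% = ATP-challenged DMSO wells and 100% = DMSO wells without ATP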
#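 Material: parental CHO cells / Compound: single nominal dose of 5.6 µM per compound / Signal: Fluo-8 fluorescence / Replicates: singlicate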
# OX1R antag-2 – blocks the human orexin 1 receptor; O43613; AID 485270; 330,000 compounds, 1.8% hits; OX1R-expressing cells, FRET antagonist read-out; inhibition, % at 6.6 µM; in the data active means inhibition mostly above about 38%, no sharp cut-off; inactive means mostly below about 40%;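 further: 0% = agonist challenge alone and 100% = reference antagonist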
# TAAR1 antag – antagonists of human TAAR1 | 360,000 compounds, 1.5% hits | Q96RJ0 | CHO RD-HGA16 TAAR1, Fluo-8 calcium fluorescence, antagonist | inhibition, % at 3 µM;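 active means inhibition above a per-plate cutoff, the mean inhibition of test compounds on that plate plus 3 SD, cut at about 49% in these data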;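 further: 0% = DMSO plus EC80 beta-PEA response and 100% = DMSO alone without agonist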
#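 Test system: RD-HGA16 CHO cells with stable hTAAR1 and Gα16 / Probe or stimulus: EC80 β-phenethylamine stimulus / Times: seeding 17-24 h prior, 75-min 37 °C, 30-min RT dye loading / Detection: Fluo-8 calcium-sensitive fluorescence / Read-out basis: % inhibition scaled between DMSO and EC80 PEA controls / Repeats: singlicate, one well per test compound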
# TAAR1 agonist – agonists of human TAAR1; 360,000 compounds, 0.99% hits; AID 624467; CHO RD-HGA16 TAAR1, Fluo-8 calcium fluorescence; vehicle wells 0%, saturating PEA agonist 100%; Q96RJ0; activation, % at 3 µM;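 active means activation above the mean activation of all test compounds in the run plus 3 SD, cut at about 38% in these data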
#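 Test system: RD-HGA16 (CHO) cells co-expressing Gα16 and hTAAR1 / Benchmarks: DMSO vehicle as 0%, PEA at EC100 as 100% / Repeats: no replicates (n 1) / Measure: % activation from peak over basal fluorescence ratio, DMSO-to-PEA scaled / Timing: 17-24 h plating, Fluo-8 75 min 37 °C, 30 min RT / Technique: kinetic Fluo-8 calcium fluorescence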
# TAAR1 nonsel count – nonselective antagonist in TAAR1 antagonist counter-screen | 2,400 compounds, 77% hits | shares compounds with TAAR1 antag | counterscreen cell line, calcium fluorescence, antagonist mode | inhibition, % at 3 µM; in the data active means inhibition above about 22%;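 further: CHO-Ga16 host cells stimulated with ATP at an EC80 level; 0% = agonist EC80 plus vehicle and 100% = vehicle without agonist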
# TAAR1 antag conf – human TAAR1 antagonism, confirmed; shares compounds with TAAR1 antag; TAAR1-expressing cells, fluorescence antagonist read-out; inhibition, % at 3 µM; 2,400 compounds, 40% hits; AID 651785; in the data active means inhibition above about 49%;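 further: CHO-Ga16 host cells challenged with agonist PEA near its EC80; 0% = agonist at EC80 plus vehicle and 100% = vehicle with no agonist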
# Ga16 ag counter – nonselective Ga16 agonist in TAAR1 antagonist counter-screen; shares compounds with TAAR1 antag; Ga16-expressing cells, calcium fluorescence, agonist counterscreen; activation, % at 3 µM; 2,400 compounds, 18% hits; AID 651953; in the data active means activation above about 12%;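 further: 0% = vehicle wells and 100% = saturating stimulus response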
# TAAR1 ag count – TAAR1 agonism, antagonist counter-screen | shares compounds with TAAR1 antag | hTAAR1 cell line, fluorescence activation, agonist mode | activation, % at 3 µM | 2,400 compounds, 2% hits; in the data active means activation above about 37%;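 further: CHO cells stably expressing TAAR1 with calcium dye readout; 0% = DMSO vehicle and 100% = full agonist response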
# * = called active by the depositor; . = no result given.
SMILES,OX1R antag-1,CHO parental Ca,OX1R antag-2,TAAR1 antag,TAAR1 agonist,TAAR1 nonsel count,TAAR1 antag conf,Ga16 ag counter,TAAR1 ag count
O=C1NC[C@H](CCCCN2C[C@H](Cc3ccccc3)N(CCC3CCCCC3)C(=O)C2=O)N(Cc2ccccc2)C1=O,.,.,.,-15,5,.,.,.,.
COC(=O)CCCC1=CC2=CC(=O)C(C)(OC(=O)c3cccs3)C(=O)C2=CN1Cc1ccccc1 (stereo unspecified),-39,-20,34,2,6,.,.,.,.
COc1cccc(CNC(=O)[C@H]2CCCN2C(=O)[C@H]2CCCN2C(=O)c2cccc(Cl)c2)c1,.,.,.,-18,1,.,.,.,.
C/C(=N\NC(=O)COc1ccccc1[N+](=O)[O-])c1cccc(NC(=O)c2ccncc2)c1,-8,-5,31,86*,24,38*,58*,15*,16
Cc1cc(-c2ccc(S(=O)(=O)N(C)Cc3ccccc3)cc2)on1,0,38*,29,65*,9,26*,51*,10,17
CCc1cc(=O)oc2cc(OC(C)C(=O)NCC(O)c3ccccc3)c(Cl)cc12 (stereo unspecified),-25,-18,18,-21,1,.,.,.,.
COC(=O)Cn1c2nc3ccccc3nc2c2cccc(C)c21,.,.,.,5,0,.,.,.,.
CN(c1ccccc1)S(=O)(=O)c1cc(C(=O)N2CCN(c3ccccn3)CC2)ccc1Cl,-26,-11,15,60*,7,19,34,6,5
Cc1ccn(CC(=O)N2CCCC(N3CCN(c4cccc(C(F)(F)F)c4)CC3)C2)n1 (stereo unspecified),.,.,.,-7,-1,.,.,.,.
COc1ccccc1N1CCN(Cc2ccc(-c3ccccc3[N+](=O)[O-])o2)CC1,-29,-35,21,88*,12,28*,55*,8,4
COc1ccc(C(=O)Nc2ccc(N3CCN(C(=O)c4ccccc4C)CC3)cc2)cc1,-6,-7,21,65*,10,24*,37,14*,12
O=C(Nc1cccnc1)c1sc(Nc2ccccc2)nc1-c1ccccc1,-32,-24,16,59*,14,34*,37,8,11
CCN(CC(=O)Nc1ccc(NC(C)=O)cc1)C(=O)c1ccccc1Sc1ccccc1C#N,-6,-13,10,51*,11,27*,37,5,2
CCOc1ccc(-c2csc(NC(=O)c3cccc(N4C(=O)CCC4=O)c3)n2)cc1,-19,11,15,68*,19,32*,44,12*,14
CCOc1ccc(S(=O)(=O)N(CC(=O)NCc2cccnc2)c2ccc(F)cc2)cc1,-36,-16,5,65*,20,29*,49*,13*,16
COc1ccc(NC(=O)c2oc3ccc(S(=O)(=O)N4CCC5(CC4)OCCO5)cc3c2C)cc1,16,-5,9,56*,22,40*,56*,14*,15
Cc1ccc(N2CCN(C(=O)C3CCN(S(=O)(=O)c4cccc5nsnc45)CC3)CC2C)cc1 (stereo unspecified),.,.,.,0,2,.,.,.,.
C/C(=N/NC(=O)c1ccc(Br)o1)c1cccc(NC(=O)c2ccc(F)cc2)c1,-22,-13,23,36,2,.,.,.,.
O=C(NC(=S)Nc1ccc2[nH]c(=O)[nH]c2c1)c1ccccc1[N+](=O)[O-],-8,6,12,-17,9,.,.,.,.
O=C(/C=C/c1cn(-c2ccccc2)nc1-c1cccs1)NCCN1CCOCC1,-30,-22,13,53*,21,28*,37,9,9
Cc1cc(C)c2sc(N(CCCN(C)C)C(=O)c3ccc(S(=O)(=O)N4CCc5ccccc5C4)cc3)nc2c1,-3,-15,-1,.,.,.,.,.,.
Cc1noc(C)c1-c1ccc(C(=O)Nc2cccc(C(F)(F)F)c2)c2occc12,.,.,.,53*,-1,21,40,3,3

# Compound activity (PubChem)
